These results are taken from ChEMBL document CHEMBL1926658, “The design, synthesis and biological evaluations of C-6 or C-7 substituted 2-hydroxyisoquinoline-1,3-diones as inhibitors of hepatitis C virus” (Bioorg Med Chem, 2012).

In general, IC50 refers to the point on the concentration scale where inhibition reaches its midpoint. By EC50 is commonly meant the concentration needed to bring the measured effect to its halfway point. What is called CC50 is the concentration at which the toxic effect on the cells reaches its halfway point.

Molecules are shown by their SMILES.

Series [1] concerns Hepatitis C virus. As to the kind of experiment: Inhibition of recombinant HCV genotype 1b NS5B polymerase activity after 3 hrs by scintillation proximity assay. More on the design: species or system Hepatitis C virus subtype 1b. A digest of the protocol:
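Started with 450 nM oligo-U12 primer, 30 nM UTP, 75 nM poly(A) template and ³H-UTP; 3 h at room temperature, scintillation proximity read-out. Duplicates, ≥2 repeats; IC₅₀ from eight serial dilutions.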

Series [2] can be described thus: Cytotoxicity against human HuH7 cells infected with HCV1b assessed as cell viability at 10 uM after 3 days by MTS assay. Format: cell-based, Huh-7. Particulars: read-out: Activity. A digest of the protocol:
(§1)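 Replicon cells (Huh-7/HCV1b-Rluc) seeded at 6 × 10³/well minus G418, then exposed next day to compound in DMSO for three days at 37 °C/5% CO₂. Viability read with MTS reagent (CellTiter 96 AQueous One) by absorbance at […]. CC₅₀ taken as concentration reducing proliferation by 50%, fitted from eight serial dilutions against vehicle-treated cells.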

Series [3] concerns Hepatitis C virus. As to the kind of experiment: Antiviral activity against HCV genotype 1b infected in human HuH7 cells assessed as reduction in luciferase activity at 10 uM after 3 days. The class given is functional, Hepacivirus hominis, Huh-7. Further details: scale not given: the % may be the effect or the level left. The procedure, abridged: (§2)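 Huh-7/HCV1b-Rluc genotype 1b replicon cells plated at 6 × 10³/well without G418; next day compound in DMSO added, 37 °C/5% CO₂ for 3 days. Live-cell renilla luciferase substrate (1:1000) added, luminescence read immediately. Triplicates, ≥2 independent runs. Single-point tests at 10 µM with ribavirin (10 µM) and 2'-C-methyl adenosine (500 nM) controls; EC₅₀ from eight serial dilutions versus vehicle.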

The test system of series [4] is Hepatitis C virus. As to the kind of experiment: Antiviral activity against HCV genotype 1b infected in human HuH7 cells after 3 days by renilla luciferase reporter assay. The class given is functional, organism-based, Hepacivirus hominis. Conditions: Huh-7, 72 h. A digest of the protocol:
as §2
(A reporter such as luciferase makes a cellular process visible.)

The nature of series [5]: Therapeutic index, ratio of CC50 for human HuH7 cells infected with HCV1b to EC50 for HCV genotype 1b. Particulars: read-out: Ratio CC50/EC50. Format: cell-based, Huh-7. A digest of the protocol:
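Index computed as CC₅₀/EC₅₀, both values from 3-day assays in Huh-7/HCV1b-Rluc replicon cells: EC₅₀ from renilla luciferase signal, CC₅₀ from MTS absorbance at 450 nm, each fitted from eight serial dilutions against vehicle.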

Series [6] in a line: Cytotoxicity against human HuH7 cells infected with HCV1b after 3 days by MTS assay. The class given is cell-based, Huh-7. The procedure, abridged:
as §1
(Tetrazolium dyes change colour on reduction, which living cells bring about.)

A short description of series [7]: Inhibition of HCV NS5b RNA-dependent RNA polymerase. Further details: species or system Hepacivirus hominis.

In the case of `O=C1Cc2ccc(-c3ccco3)cc2C(=O)N1O`, in series [1], the half-inhibitory concentration (IC50) came out at 18 µM. The viability at 72 h, 10 µM in series [2] turned out to be 21%. Also, the Activity in series [3] turned out to be 51%.

As to `O=C1Cc2ccc(-c3cccs3)cc2C(=O)N1O`, the viability at 72 h, 10 µM in series [2] amounted to 21%. In addition, in series [3], the Activity was found to be 99%.

`O=C1Cc2ccc(-c3ccc(F)c(F)c3)cc2C(=O)N1O`: the viability at 72 h, 10 µM in series [2] was 33%. Further, the Activity in series [3] is 100%.

Regarding `O=C1Cc2ccc(-c3ccc(F)c(Cl)c3)cc2C(=O)N1O`, the IC50 in series [1] turned out to be 7.1 µM. Besides, in series [2], the viability at 72 h, 10 µM came out at 83%. Also, in series [3], the Activity was 30%.

Turning to `COc1cccc(-c2ccc3c(c2)C(=O)N(O)C(=O)C3)c1`, the viability at 72 h, 10 µM in series [2] was 37%. In addition, in series [3], the Activity was 54%.

For `O=C1Cc2ccc(-c3cc4ccccc4o3)cc2C(=O)N1O`, the viability at 72 h, 10 µM in series [2] was 33%. In series [3], the Activity came out at 83%.

On to `O=C1Cc2cc(-c3ccco3)ccc2C(=O)N1O`, for which the IC50 in series [1] was 1.3 µM. For the same compound, the viability at 72 h, 10 µM in series [2] came to 96%. The compound also gave an EC50 in series [4] of 1.9 µM. Moreover, in series [5], the selectivity ratio was found to be 6.8. In addition, half-maximal cytotoxicity in series [6] (CC50 at 72 h) was put at 13 µM. Moreover, the Activity in series [3] was determined as 89%.

As to `Cc1ccc(-c2ccc3c(c2)CC(=O)N(O)C3=O)o1`, in series [1], the IC50 is 18 µM. The viability at 72 h, 10 µM in series [2] stood at 87%. This compound also had an EC50 in series [4] of 4.3 µM. Besides, in series [5], the selectivity ratio turned out to be 2.6. Also, the midpoint of cytotoxicity in series [6], the CC50 at 72 h, lay at 11 µM. For the same compound, the Activity in series [3] stood at 76%.

For the compound `O=C1Cc2cc(-c3ccoc3)ccc2C(=O)N1O`, the IC50 in series [1] is 11 µM. In addition, the viability at 72 h, 10 µM in series [2] was determined as 52%. The Activity in series [3] is 100%.

For `O=C1Cc2cc(-c3cccc4c3oc3ccccc34)ccc2C(=O)N1O`, the viability at 72 h, 10 µM in series [2] is 28%. For the same compound, the Activity in series [3] came to 98%.

Consider `O=C1Cc2cc(-c3cc4ccccc4o3)ccc2C(=O)N1O`, for which, in series [2], the viability at 72 h, 10 µM worked out at 46%. For the same compound, the Activity in series [3] turned out to be 73%.

Turning to `O=C1Cc2cc(-c3cccs3)ccc2C(=O)N1O`, in series [1], the IC50 amounted to 7.3 µM. Also, the viability at 72 h, 10 µM in series [2] worked out at 100%. In series [4], a half-maximal response (EC50) required 1.7 µM. The selectivity ratio in series [5] is 11. In series [6], the CC50 at 72 h was determined as 18 µM. In series [3], the Activity is given as 93%.

As to `O=C1Cc2cc(-c3ccsc3)ccc2C(=O)N1O`, the concentration for half-maximal inhibition (IC50) in series [1] worked out at 9 µM. Further, the viability at 72 h, 10 µM in series [2] turned out to be 100%. In addition, the EC50 in series [4] is 44 µM. Moreover, the selectivity ratio in series [5] is 2.2. In series [6], the CC50 at 72 h was 98 µM. The Activity in series [3] is 72%.

In the case of `O=C1Cc2cc(-c3csc4ccccc34)ccc2C(=O)N1O`, in series [2], the viability at 72 h, 10 µM is 34%. Besides, the Activity in series [3] is given as 95%.

As to `O=C1Cc2cc(-c3cccc4c3sc3ccccc34)ccc2C(=O)N1O`, in series [2], the viability at 72 h, 10 µM was found to be 32%. Also, the Activity in series [3] is 95%.

For the compound `O=C1Cc2cc(-c3ccc4c(c3)OCO4)ccc2C(=O)N1O`, the viability at 72 h, 10 µM in series [2] was 79%. Besides, the Activity in series [3] amounted to 28%.

On to `O=C1Cc2cc(-c3ccc(C(F)(F)F)cc3)ccc2C(=O)N1O`, for which the viability at 72 h, 10 µM in series [2] stood at 29%. Also, in series [3], the Activity came to 93%.

Regarding `O=C1Cc2cc(-c3ccc(F)cc3)ccc2C(=O)N1O`, the IC50 in series [1] is 20 µM. Besides, in series [2], the viability at 72 h, 10 µM came out at 90%. The EC50 in series [4] was determined as 9.6 µM. In addition, the selectivity ratio in series [5] was 1.2. For the same compound, half-maximal cytotoxicity in series [6] (CC50 at 72 h) was put at 11 µM. The Activity in series [3] is 73%.

On to `O=C1Cc2cc(-c3ccc(F)c(F)c3)ccc2C(=O)N1O`, for which the viability at 72 h, 10 µM in series [2] is 34%. Moreover, the Activity in series [3] was determined as 78%.

For the compound `O=C1Cc2cc(-c3cccc(-c4ccccc4)c3)ccc2C(=O)N1O`, the viability at 72 h, 10 µM in series [2] amounted to 23%. Besides, the Activity in series [3] came out at 95%.

For the compound `CS(=O)(=O)c1ccc(-c2ccc3c(c2)CC(=O)N(O)C3=O)cc1`, the viability at 72 h, 10 µM in series [2] was 100%. For the same compound, the Activity in series [3] turned out to be 3%.

`N#Cc1cc(COc2cccc(C(=O)/C=C(\O)C(=O)O)c2)c(Cl)cc1Cl`: the 50% inhibitory concentration (IC50) was found to be 0.045 µM in series [7] and 0.015 µM in series [1].

In the case of `O=C1Cc2ccc(I)cc2C(=O)N1O`, in series [1], the half-maximal inhibitory concentration (IC50) stood at 15 µM. The viability at 72 h, 10 µM in series [2] amounted to 86%. Further, the 50% effective concentration (EC50) in series [4] came out at 3.9 µM. Further, the selectivity ratio in series [5] turned out to be 6.9. In series [6], this compound displayed a CC50 at 72 h of 27 µM. In series [3], the Activity turned out to be 79%.

For `C[C@@]1(O)[C@H](O)[C@@H](CO)O[C@H]1n1cnc2c(N)ncnc21`, the selectivity ratio in series [5] was found to be 270. In series [6], this compound came in with a CC50 at 72 h of 55 µM.

In series [4], `NC(=O)c1ncn([C@@H]2O[C@H](CO)[C@@H](O)[C@H]2O)n1` [RIBAVIRIN] displayed a concentration for a half-maximal effect (EC50) of 14 µM. For the same compound, the selectivity ratio in series [5] was 2.3. This compound displayed a CC50 at 72 h in series [6] of 32 µM.
